Assay outcomes deposited in PubChem by several laboratories.
Compounds with a hit are over-represented: about 2.6% of the library has one in this group of screens.
Platelet DG rel: platelet dense granule release activity; human platelet-rich plasma, SFLLRN dense granule ATP release, luminescence; 300,000 compounds, 0.22% hits; inhibition, %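 (compounds screened at 7.5 µM in platelet-rich plasma)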;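 active = mean replicate score, as percent of positive control, at or above 50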
VLA-4 inh: inhibition in a human VLA-4 binding assay; inhibition, % (about 7 µM as worked out from the volumes in the protocol); 330,000 compounds, 0.2% hits; P13612; AID 2557; VLA-4 expressing cells, ligand binding flow cytometry; in the data active = inhibition above about 50%
TAAR1 agonist: human TAAR1 agonism; Q96RJ0; CHO RD-HGA16 TAAR1, Fluo-8 calcium fluorescence; vehicle wells 0%, saturating PEA agonist 100%; 360,000 compounds, 0.99% hits; activation, % at 3 µM;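 active = activation above the mean activation of all test compounds in the run plus 3 SD, cut at about 38% in these data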
Target sequence (Q96RJ0 whole entry, looked up): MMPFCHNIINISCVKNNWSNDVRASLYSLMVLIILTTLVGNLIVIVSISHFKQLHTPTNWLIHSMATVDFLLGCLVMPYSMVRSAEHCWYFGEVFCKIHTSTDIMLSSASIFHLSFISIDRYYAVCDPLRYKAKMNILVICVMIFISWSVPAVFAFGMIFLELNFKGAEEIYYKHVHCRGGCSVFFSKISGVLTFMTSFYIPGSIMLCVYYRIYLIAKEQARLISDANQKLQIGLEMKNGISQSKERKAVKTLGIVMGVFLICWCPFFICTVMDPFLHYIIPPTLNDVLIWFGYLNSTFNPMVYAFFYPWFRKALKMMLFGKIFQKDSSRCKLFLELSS
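Test system: RD-HGA16 (CHO) cells co-expressing Gα16 and hTAAR1 / Benchmarks: DMSO vehicle as 0%, PEA at EC100 as 100% / Repeats: no replicates (n 1) / Measure: % activation from peak over basal fluorescence ratio, DMSO-to-PEA scaled / Timing: 17-24 h plating, Fluo-8 75 min 37 °C, 30 min RT / Technique: kinetic Fluo-8 calcium fluorescence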
Rce1 inhib: inhibitors of yeast Ras-converting enzyme | Q03530 | yeast membranes, quenched prenylated peptide cleavage fluorescence | calls only | 290,000 compounds, 0.27% hits;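 active = fall in fluorescence gain of 50% or more versus controls, with final raw signal at or below 3038400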
Target sequence (Q03530 whole entry, looked up): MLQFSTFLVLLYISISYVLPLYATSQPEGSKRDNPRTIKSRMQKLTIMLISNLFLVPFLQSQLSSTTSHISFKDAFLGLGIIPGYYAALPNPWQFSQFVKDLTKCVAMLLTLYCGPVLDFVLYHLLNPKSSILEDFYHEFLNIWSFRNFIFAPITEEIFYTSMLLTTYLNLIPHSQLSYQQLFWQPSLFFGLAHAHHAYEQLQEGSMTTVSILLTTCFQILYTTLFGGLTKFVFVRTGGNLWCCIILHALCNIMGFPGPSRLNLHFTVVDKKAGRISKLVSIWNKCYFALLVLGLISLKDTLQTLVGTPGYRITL
TAAR1 antagonist: antagonists of human TAAR1. 360,000 compounds, 1.5% hits. inhibition, % at 3 µM. CHO RD-HGA16 TAAR1, Fluo-8 calcium fluorescence, antagonist;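 active = inhibition above a per-plate cutoff, the mean inhibition of test compounds on that plate plus 3 SD, cut at about 49% in these data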
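Test system – hTAAR1-expressing CHO RD-HGA16 cells, Gα16-coupled · Reagent – β-PEA at EC80 concentration, post-compound challenge · Compound dosing – 3 µM, single point · Timing – 140 s kinetic read after compound, 140 s after agonist · Detection – Fluo-8 intracellular calcium dye fluorescence, real-time kinetic reads · Control set – DMSO and EC80 PEA controls · Repeats – n of 1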
Of the large screens only hits and unclear results are named; the others gave an inactive call.

COc1ccc(S(=O)(=O)NC(Cc2cnc[nH]2)C(=O)O)cc1 (centres undefined)	none
Cc1ccccc1CNC(=O)CCn1nc(C)c2c(C)n(-c3ccccc3)nc2c1=O	none
O=C(Nc1cccc(Cl)c1)N1CCc2ccccc2C1	none
O=C(NCc1cccc(Cl)c1)c1ccc(-n2ccnc2)c2ccoc12	none (no result: Platelet DG rel, VLA-4 inh, Rce1 inhib)
CC(C)(C)c1ccc(NC(=O)COC(=O)C2(C)CC2(Cl)Cl)cc1 (centres undefined)	TAAR1 antagonist 52
CCOC(=O)CSc1ccc2nnc(-c3ccccc3)n2n1	none
O=[N+]([O-])c1cccc(N/N=C/c2ccc(N3CCOCC3)cc2)c1	TAAR1 antagonist 58
COc1ccc(-c2nc(NC(=O)c3[nH]c(C)c(C(C)=O)c3C)sc2C)cc1	TAAR1 agonist 46, TAAR1 antagonist 88
Cc1csc(=O)n1CCC(=O)N(C)Cc1c(F)cccc1Cl	none (no result: Platelet DG rel, Rce1 inhib)
O=C(Nc1ccccc1Cl)c1ccc2c(=O)n3c(nc2c1)CCC3	none (no result: Platelet DG rel, Rce1 inhib)
CCOC(=O)c1nnn(-c2nonc2N)c1CN1CCc2ccccc2C1	TAAR1 agonist 40
O=C(CCc1ccccc1)N/N=C/c1cc(Br)ccc1O	none
Cc1ccc(-c2nc(NC(=O)c3nn(C)cc3[N+](=O)[O-])sc2C)cc1	none
CC(NC(=O)CCC(=O)c1ccccc1)c1ccc(F)cc1 (centres undefined)	none
CCc1nc2ccc(C(=O)N3CCN(C)CC3)cn2c1N(C)CCC(C)C	none (no result: Platelet DG rel, VLA-4 inh, Rce1 inhib)
OCCNc1nc(NCc2ccccc2)c2ccccc2n1	none
O=C(NC(Nc1nc2ccc([N+](=O)[O-])cc2s1)(C(F)(F)F)C(F)(F)F)c1ccccc1Cl	TAAR1 antagonist 55
O=C1/C(=C\c2ccc(O)c(O)c2)SC(=S)N1Cc1ccccc1	TAAR1 agonist 38
COc1ccccc1-c1cccc(-c2nc(C(=O)Nc3nccs3)cc3c2[C@@H](CCO)N(C(=O)CC2CC2)C3)c1	TAAR1 antagonist 51 (no result: Platelet DG rel, VLA-4 inh, Rce1 inhib)
COc1ccc(C(=O)NCCNc2nc3ccc(C)cc3cc2C#N)cc1OC	none
Cc1ccc(CCNC(=O)CCS(=O)(=O)c2ccc3c(c2)oc(=O)n3C)cc1	none
Cc1nn(CC(=O)N2CCc3ccccc3C2)c(C)c1Cl	none
COc1cc2c(cc1OC)-c1cc(NC3CCCCCCC3)nc(=O)n1CC2	Platelet DG rel 135
CCOC(=O)N1CCN(C(=O)CSCC(=O)Nc2nc(-c3ccc(-c4ccccc4)cc3)cs2)CC1	TAAR1 antagonist 70
CCOC(=O)N1CCN(Cc2cc(=O)oc3cc4c(cc23)CCC4)CC1	Platelet DG rel 78
Cc1ccccc1C(=O)Nc1ccc(N2CCCC2)cc1	TAAR1 antagonist 54
COC(=O)CN1C(=O)[C@H]2[C@@H](/C=C/c3ccccc3)N3C(=O)CN(Cc4ccc(-c5ccccc5)cc4)C(=O)[C@@]3(C)[C@H]2C1=O	none (no result: Platelet DG rel, Rce1 inhib)
Oc1ccc(/C=N/Nc2ccc(Cl)nn2)c(O)c1O	none
CN(C(=O)CC1C(=O)NCCN1Cc1cccc(F)c1F)C1CC(C)(C)NC(C)(C)C1 (centres undefined)	none
CC(C)OC(=O)c1nnn(-c2nonc2N)c1CN1CCc2ccccc2C1	none (no result: Platelet DG rel, VLA-4 inh, Rce1 inhib)
CN(C)C(=O)c1cccc(-c2cccc(-c3nc(C(=O)NCc4ccccc4)cc4c3[C@@H](CCO)N(S(=O)C(C)(C)C)C4)c2)c1 (some centres undefined)	TAAR1 antagonist 61 (no result: Platelet DG rel, VLA-4 inh, Rce1 inhib)
CCOc1ccccc1C(=O)N1CCN(c2cccc(Cl)c2)CC1	none
Cc1cc(C(=O)NNC(=O)c2sccc2C)c(C)o1	none
CC1(C(=O)Nc2ccc3ccccc3c2)CCC(=O)N1CCc1c[nH]c2ccccc12 (centres undefined)	none (no result: Platelet DG rel, VLA-4 inh, Rce1 inhib)
CSc1nccc(NC(=O)c2cccc(Br)c2)n1	TAAR1 agonist 48
Cc1nc(N2CCOCC2)c2c(C)c(C(=O)Nc3ccccc3C(F)(F)F)sc2n1	Rce1 inhib active
COCOCCn1cc(CN2CCS(=O)(=O)N(Cc3ccc(-c4ccc(Cl)c(Cl)c4)cc3)C(C)C2=O)nn1 (centres undefined)	TAAR1 antagonist 59.1 (no result: Platelet DG rel, VLA-4 inh, Rce1 inhib)
COCCOc1cc(NCc2ccccc2)c2ncn(C(C)C)c2c1	none (no result: Platelet DG rel, Rce1 inhib)
Cc1cc(N2CCOCC2)nc(NCc2ccccc2)n1	TAAR1 agonist 49.2
CCOC(=O)C1=C(C)NC(=O)NC1	Platelet DG rel 60
NC(Cc1ccc(F)cc1)c1csc(Nc2ccc(C(=O)c3ccccc3)cc2)n1 (centres undefined)	TAAR1 agonist 52, TAAR1 antagonist 53 (no result: Platelet DG rel, VLA-4 inh, Rce1 inhib)
CCOC(=O)Cn1c(=O)oc2cc(S(=O)(=O)NCCc3ccc(C)cc3)ccc21	none
O=C(c1cc(-c2ccccc2)nc2ccccc12)N1CCN(c2ccccn2)CC1	Rce1 inhib active
Cc1ccc(C)c(Cn2nnc3c(=O)[nH]c(C4CCN(C(=O)c5ccco5)CC4)nc32)c1	none (no result: Rce1 inhib)
CSC1=NSC2=NC(=O)/C(=C\c3coc4ccccc4c3=O)C(=N)N12	TAAR1 agonist 383.0, TAAR1 antagonist 107.4 (no result: Platelet DG rel, Rce1 inhib)
COc1ccc(C(=O)CCC(=O)NCCc2c[nH]c3ccccc23)cc1	none
CC(C)C[C@H](NC(=O)[C@@H]1Cc2ccccc2CN1)C(=O)Nc1ccc(C(C)C)cc1	none
COc1cc(/C(C)=N/NC(=O)c2nnn(-c3nonc3N)c2-c2cccs2)ccc1O	none
CCOC(=O)c1ccc(NC(=O)c2cn(-c3ccccc3)nc2-c2ccncc2)cc1	TAAR1 antagonist 62
c1cc2c(cc1C1CCCCC1)c1c3n2CCCNC3CCC1 (centres undefined)	TAAR1 agonist 42.6
COc1cccc(C(O)c2nc(-c3ccc4ccccc4c3)cs2)c1 (centres undefined)	none (no result: Platelet DG rel, VLA-4 inh, Rce1 inhib)
O=C(COc1ccc([N+](=O)[O-])cc1Cl)NCCN1C(=O)CSC1=O	none (no result: Platelet DG rel, Rce1 inhib)
COC(=O)C1=CN(CC2CCCO2)C=C(C(=O)OC)C1c1cccc(O)c1 (centres undefined)	Rce1 inhib active
CC(C)CC(N)c1csc(Nc2ccc(C(=O)c3ccccc3)cc2)n1 (centres undefined)	TAAR1 agonist 41 (no result: Platelet DG rel, VLA-4 inh, Rce1 inhib)
CC(=O)Nc1ccc(NC(=O)COC(=O)c2c3c(nc4ccccc24)CCN(Cc2ccccc2)C3)cc1	TAAR1 antagonist 63
CC1=C(C(=O)OCCBr)C(c2cccc3ccccc23)NC(=O)N1 (centres undefined)	none
COc1ccc(C(=O)Nc2ccc3[nH]ccc3c2)cc1	Platelet DG rel 57.8
C=C(c1ccc2nc(NC(=O)OC)[nH]c2c1)c1cccs1	none (no result: Platelet DG rel, VLA-4 inh, Rce1 inhib)
Fc1ccc2[nH]c3c(NCc4ccccc4)ncnc3c2c1	none
COc1ccc(N2CCN(CC(=O)Nc3nc(C)cs3)CC2)cc1	none
COc1ccc(-[n+]2c(C)cc(/C=C3\Sc4ccccc4N3C)cc2C)cc1	TAAR1 antagonist 62
Cc1[nH]c2ccccc2c1/C=N/NC(=O)c1cc(-c2cccs2)[nH]n1	TAAR1 antagonist 58 (no result: Rce1 inhib)
